These results are taken from ChEMBL document CHEMBL5038571, “Design and Synthesis of EZH2-Based PROTACs to Degrade the PRC2 Complex for Targeting the Noncatalytic Activity of EZH2” (J Med Chem, 2021).

The target of test [1] is T1, Protein cereblon/Histone-lysine N-methyltransferase EZH2 (Homo sapiens) (UniProt Q15910+Q96SW2). Briefly: PROTAC activity at CRBN E3 ligase/EZH2 in PRC2 complex in human WSUDLCL2 cells assessed as downregulation of RbAp48 expression at 1 uM pretreated with MG-132 for 4 hrs followed by compound addition and measured after 48 hrs by Western blot analysis. The test is classed as cell-based. In a few lines: (§1)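 WSU-DLCL-2 cells pretreated 4 h with the named inhibitor, then compound added and incubated a further 48 h. EZH2, SUZ12, EED and RbAp48 measured by western blot (nitrocellulose transfer, skim-milk block, primary antibody overnight at 4 °C, chemiluminescent detection).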

The target of test [2] is Polycomb protein EED (Homo sapiens) (UniProt O75530). Description: Binding affinity to EED in human WSUDLCL2 cells assessed as thermal stability by measuring shift in temperature at 60 uM pretreated with proteasome inhibitor MG132 for 1 hr followed by compound addition incubated for 2 hrs by cellular thermal shift based Western blot analysis. Type of test: cell-based. The gist of the method:
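Cellular thermal shift: cells suspended at 1.5 × 10⁶/mL and pretreated with MG-132 (5 μM, 1 h), then given 60 μM compound for 2 h with a DMSO control. Cells were lysed in RIPA with cocktail for 1 h. Supernatant aliquots were heated 6 min at 45, 48, 51, 54, 57 and 60 °C and centrifuged 15 min. Soluble protein was immunoblotted; bands quantified by densitometry; three independent experiments.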
In general terms: Immunoblotting shows a protein as a band on a membrane.

Test [3] deals with T1, Protein cereblon/Histone-lysine N-methyltransferase EZH2 (Homo sapiens). Description: PROTAC activity at CRBN E3 ligase/EZH2 in PRC2 complex in human WSUDLCL2 cells assessed as effect on EED mRNA expression at 1 uM incubated for 48 hrs by RT-qPCR analysis. Type of test: cell-based. The gist of the method:
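WSU-DLCL-2 cells treated 48 h with 1 μM compound. Total RNA extracted with Trizol and reverse-transcribed. SYBR qPCR run as 95 °C 30 s, then 40 cycles of 95 °C 6 s and 60 °C 20 s. PRC2 subunit mRNA normalized to the DMSO-treated group; mean SD, t-test.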
Background: Real-time PCR tracks product formation cycle by cycle.

For test [4], the system named is WSUDLCL2. Description: Inhibition of PRC2 in human WSUDLCL2 cells assessed as suppression H3K27 dimethylation at 10 uM incubated for 48 hrs by Western blot analysis. The test is classed as cell-based. In a few lines: (§2)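 Lysates run on SDS-PAGE and transferred to nitrocellulose. Membranes blocked with 5% skim milk for 2 h, primary antibody applied overnight at 4 °C, then secondary antibody and chemiluminescent detection of histone H3 methylation marks.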

The subject of test [5] is A549. Briefly: Upregulation of […] mRNA expression in human […] cells at 5 uM incubated for 48 hrs by qRT-PCR analysis. The test is classed as functional, cell-based. The gist of the method:
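A549 cells treated 48 h. Trizol RNA extraction, reverse transcription, SYBR qPCR (95 °C 30 s; 40 cycles of 95 °C 6 s, 60 °C 20 s). mRNA normalized to DMSO-treated cells; mean ± SD of three independent experiments.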

In test [6] the target is T1, Protein cereblon/Histone-lysine N-methyltransferase EZH2 (Homo sapiens). Briefly: PROTAC activity at CRBN E3 ligase/EZH2 in PRC2 complex in human WSUDLCL2 cells assessed as induction of SUZ12 degradation at 1 uM incubated for 48 hrs by Western blot analysis relative to control. The test is classed as cell-based. In a few lines:
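WSU-DLCL-2 cells treated 48 h (1 μM for the single-concentration screen), lysed; SDS-PAGE, nitrocellulose transfer, 5% milk block, primary antibody 4 °C overnight, chemiluminescence. Bands quantified by densitometry, normalized to GAPDH, expressed relative to DMSO-treated cells; mean ± SD of three independent experiments, t-test.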

The next test concerns NCI-H1299. Description: Downregulation of CEP76 mRNA expression in human NCI-H1299 cells at 10 uM incubated for 48 hrs by qRT-PCR analysis. The test is classed as functional, cell-based. In a few lines:
(§3)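 Cells treated 48 h. Total RNA extracted with Trizol, reverse-transcribed, and SYBR RT-qPCR run: 95 °C 30 s, then 40 cycles of 95 °C 6 s and 60 °C 20 s. mRNA normalized to the DMSO-treated group. Mean SD of three independent experiments, t-test versus DMSO.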

The target of test [7] is T1, Protein cereblon/Histone-lysine N-methyltransferase EZH2 (Homo sapiens). Description: PROTAC activity at CRBN E3 ligase/EZH2 in PRC2 complex in human A2780 cells assessed as induction of EZH2 degradation by measuring reduction in EZH2 protein level at 1 uM incubated for 48 hrs by Western blot analysis. Type of test: cell-based. In a few lines: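 Cancer cell lines exposed to 1 μM compound for 48 h. Lysates immunoblotted (SDS-PAGE, nitrocellulose, 5% milk block, primary antibody overnight at 4 °C) for EZH2, SUZ12, EED, RbAp48 and H3K27me3. Bands quantified by densitometry and normalized to GAPDH.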

Another test concerns Pfeiffer. Briefly: Upregulation of TXINP mRNA expression in human Pfeiffer cells at 1 uM incubated for 48 hrs by qRT-PCR analysis. Type of test: functional, cell-based. In a few lines: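 WSU-DLCL-2 or Pfeiffer cells treated 48 h. Trizol RNA extraction, reverse transcription, SYBR qPCR (95 °C 30 s; 40 cycles of 95 °C 6 s, 60 °C 20 s). mRNA normalized to DMSO-treated cells; mean ± SD of three independent experiments, t-test.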

A further test relates to MDA-MB-468. Description: Downregulation of CHEK1 mRNA expression in human MDA-MB-468 cells at 10 uM incubated for 48 hrs by qRT-PCR analysis. The test is classed as functional, cell-based. The gist of the method: as §3
The test system of test [8] is WSUDLCL2. Briefly: Effect on Histone H3 methylation in human WSUDLCL2 cells assessed as reduction in H3K27me1 levels at upto 10 uM incubated for 48 hrs by Western blot analysis. Type of test: functional, cell-based. The following applies: dose microM <=10, time 48.0 hrs. The gist of the method: as §2
The target of test [9] is T1, Protein cereblon/Histone-lysine N-methyltransferase EZH2 (Homo sapiens). Briefly: PROTAC activity at CRBN E3 ligase/EZH2 in PRC2 complex in human WSUDLCL2 cells assessed as downregulation of RbAp48 expression at 1 uM pretreated with lenalidomide for 4 hrs followed by compound addition and measured after 48 hrs by Western blot analysis. Type of test: cell-based. The gist of the method:
as §1

Test [10] has the same target. Briefly: PROTAC activity at CRBN E3 ligase/EZH2 in PRC2 complex in human SU-DHL-6 cells assessed as induction of EZH2 degradation by measuring reduction in EZH2 protein level at 1 uM incubated for 48 hrs by Western blot analysis. The test is classed as cell-based. In a few lines:
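Cells cultured in DMEM or RPMI 1640 with 10% FBS and 1% penicillin-streptomycin, 37 °C, 5% CO2; exposed to 1 μM compound for 48 h. Lysates run on SDS-PAGE and transferred to nitrocellulose. Blocked 2 h in 5% skim milk, primary antibody overnight at 4 °C, then secondary antibody. Chemiluminescent detection of PRC2 subunits and H3K27me3.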

For test [11], the system named is A549. Description: Antiproliferative activity against human A549 cells harboring SWI/SNF mutant assessed as inhibition of cell growth at 10 uM treated for 9 days by optical microscopic analysis. The following applies: time 9.0 day. The test is classed as functional, cell-based. The gist of the method:
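Cells seeded at 5 × 10³ per well, grown 24 h, then exposed to compound at 10 μM for 9 days with medium refreshed. Cells were photographed and counted on days 1, 3, 5, 7 and 9. For lines 1-2, EZH2-targeting or control shRNA was induced in the cells. Mean SD of three independent experiments; t-test against control.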

Test [12] concerns the target T1, Protein cereblon/Histone-lysine N-methyltransferase EZH2 (Homo sapiens). Briefly: PROTAC activity at CRBN E3 ligase/EZH2 in PRC2 complex in human WSUDLCL2 cells assessed as induction of EED degradation at 10 uM incubated for 48 hrs by Western blot analysis. The test is classed as cell-based.

The source made the active and inactive calls. No cut-off for these calls is given here.

T1 sequence (Q15910 whole entry, looked up): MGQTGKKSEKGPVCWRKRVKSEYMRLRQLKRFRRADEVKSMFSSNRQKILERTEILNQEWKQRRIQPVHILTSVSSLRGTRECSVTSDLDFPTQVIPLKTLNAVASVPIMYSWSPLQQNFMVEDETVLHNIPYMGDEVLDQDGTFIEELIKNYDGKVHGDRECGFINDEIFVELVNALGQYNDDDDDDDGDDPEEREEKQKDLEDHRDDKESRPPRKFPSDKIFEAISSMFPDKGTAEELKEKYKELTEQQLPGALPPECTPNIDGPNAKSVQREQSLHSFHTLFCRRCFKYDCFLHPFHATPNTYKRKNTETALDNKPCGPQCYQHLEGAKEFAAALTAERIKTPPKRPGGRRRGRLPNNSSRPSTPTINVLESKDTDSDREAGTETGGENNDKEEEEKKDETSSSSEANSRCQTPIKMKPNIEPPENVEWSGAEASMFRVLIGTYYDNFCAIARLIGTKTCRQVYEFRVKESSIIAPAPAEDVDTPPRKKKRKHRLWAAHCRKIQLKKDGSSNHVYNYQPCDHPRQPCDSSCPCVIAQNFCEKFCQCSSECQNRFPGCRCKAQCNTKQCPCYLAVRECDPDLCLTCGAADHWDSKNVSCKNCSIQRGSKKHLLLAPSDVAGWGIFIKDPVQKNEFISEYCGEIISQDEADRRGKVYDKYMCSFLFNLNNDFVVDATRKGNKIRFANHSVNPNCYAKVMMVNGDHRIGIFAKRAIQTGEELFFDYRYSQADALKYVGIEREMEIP
T1 sequence (Q96SW2 whole entry, looked up): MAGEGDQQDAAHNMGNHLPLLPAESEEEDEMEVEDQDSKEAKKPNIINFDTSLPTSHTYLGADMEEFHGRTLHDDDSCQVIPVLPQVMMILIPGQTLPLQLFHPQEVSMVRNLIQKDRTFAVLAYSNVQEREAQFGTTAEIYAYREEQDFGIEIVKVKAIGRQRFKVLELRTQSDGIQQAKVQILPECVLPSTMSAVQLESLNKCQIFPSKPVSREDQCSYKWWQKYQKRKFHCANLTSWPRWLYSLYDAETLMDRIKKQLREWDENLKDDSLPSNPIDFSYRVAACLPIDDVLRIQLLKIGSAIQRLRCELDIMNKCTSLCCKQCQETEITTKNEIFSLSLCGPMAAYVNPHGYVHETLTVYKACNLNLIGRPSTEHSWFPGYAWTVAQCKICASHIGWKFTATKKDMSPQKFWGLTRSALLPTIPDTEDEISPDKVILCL
Chain of Polycomb protein EED (Homo sapiens) (O75530 2-441 limits assumed): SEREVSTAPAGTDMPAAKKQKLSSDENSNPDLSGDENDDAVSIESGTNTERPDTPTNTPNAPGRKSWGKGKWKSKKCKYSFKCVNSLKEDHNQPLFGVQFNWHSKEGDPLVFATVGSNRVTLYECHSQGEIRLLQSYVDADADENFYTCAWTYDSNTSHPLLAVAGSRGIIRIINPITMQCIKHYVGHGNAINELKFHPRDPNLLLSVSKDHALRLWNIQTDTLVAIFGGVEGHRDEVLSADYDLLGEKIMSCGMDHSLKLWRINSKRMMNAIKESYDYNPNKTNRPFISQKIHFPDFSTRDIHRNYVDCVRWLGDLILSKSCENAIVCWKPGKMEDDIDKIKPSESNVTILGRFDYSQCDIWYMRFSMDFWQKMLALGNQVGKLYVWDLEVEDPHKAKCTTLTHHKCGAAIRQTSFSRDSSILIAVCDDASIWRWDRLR

As for `CCN(c1cc(-c2ccc(CN3CCN(CCCCCCCOc4cccc5c4C(=O)N(C4CCC(=O)NC4=O)C5=O)CC3)cc2)cc(C(=O)NCc2c(C)cc(C)[nH]c2=O)c1C)C1CCOCC1` (stereo not given), the outcome (in [1]; in [2]; in test [3]; in the test on Pfeiffer; with WSUDLCL2 [8]; in test [9]) was inactive. For the same molecule, the outcome in test [12] was inactive. The inhibition result in the test with WSUDLCL2 [4] is “Active”. The outcome (with A549 [5]; in the test with NCI-H1299; in [7]; with MDA-MB-468; in test [10]; in the test on A549 [11]) was Active. Besides, the Activity in test [6] amounted to 81%.
